Calls of active or inactive are those of the source. No cut-off for these calls is given here.

This note sets out measurements from ChEMBL document CHEMBL4706649, “Design, synthesis and biological evaluation of new benzoxazolone/benzothiazolone derivatives as multi-target agents against Alzheimer's disease” (Eur J Med Chem, 2021).

Data set [1] relates to THP-1. Nature of the data set: Antiinflammatory activity in LPS-induced human THP-1 cells assessed as reduction in IL1beta release at 10 uM peincubated for 1 hr followed by LPS stimulation and measured after 24 hrs by EIA. The class given is functional, cell-based. Conditions: time 25.0 hrs. The method in brief: (§1)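 THP-1 cells grown in RPMI 1640 with 10% FCS, penicillin and streptomycin at 37 °C, 5% CO2, then plated overnight at 4×10⁴ cells/well. Test compound added 1 h before 100 ng/ml E. coli O111:B4 LPS; 24 h incubation. Untreated and LPS-only controls. […]; cytokine read by EIA at 450 nm against a standard curve. At least triplicate.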

Data set [2] relates to THP-1. Nature of the data set: Antiinflammatory activity in LPS-induced human THP-1 cells assessed as reduction in IL6 release at 10 uM peincubated for 1 hr followed by LPS stimulation and measured after 24 hrs by EIA. Format: functional, cell-based. The note with it: time 25.0 hrs. An outline of the steps: as §1
For data set [3], the target named is Cholinesterase (Equus caballus, UniProt P81908). Nature of the data set: Inhibition of equine serum BChE using butyrylthiocholine iodide as substrate preincubated for 10 mins followed by substrate addition and measured for 10 mins by Ellman's method. An outline of the steps:
(§2)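 BChE (0.8 U/mL solution) preincubated with inhibitor 10 min at 25 °C in Tris-HCl pH 8.0 with DTNB and 1% DMSO, then BTI (30 mM stock) added. A412 read over 10 min, blank-corrected. IC50 from log[inhibitor] versus % inhibition. Triplicate, mean ± SD.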

Data set [4] deals with THP-1. Nature of the data set: Antiinflammatory activity in LPS-induced human THP-1 cells assessed as reduction in TNFalpha release at 10 uM peincubated for 1 hr followed by LPS stimulation and measured after 24 hrs by EIA. The class given is functional, cell-based. Conditions: time 25.0 hrs. The method in brief: as §1
Data set [5] deals with THP-1. Briefly: Antiinflammatory activity in LPS-induced human THP-1 cells assessed as reduction in nitric oxide release at 10 uM peincubated for 1 hr followed by LPS stimulation and measured after 24 hrs by ELISA. The class given is functional, cell-based. Conditions: time 25.0 hrs. An outline of the steps: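 THP-1 cells plated overnight at 4×10⁴ cells/well, given test compound 1 h before 100 ng/ml LPS (E. coli O111:B4), then incubated 24 h. Cell-free supernatants stored at −20 °C, then NO measured by ELISA kit (sensitivity 1,12 […]) from a standard curve. Untreated cells as negative control, LPS-only as positive control. At least triplicate.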
In general terms: In an ELISA, binding on a coated surface is turned into a signal by an enzyme label.

For data set [6], the target named is Cholinesterase (Equus caballus) (UniProt P81908). Briefly: Inhibition of equine serum BChE at 100 uM using butyrylthiocholine iodide as substrate preincubated for 10 mins followed by substrate addition and measured for 10 mins by Ellman's method relative to control. Conditions: time 20.0 min. An outline of the steps: (§3)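 Ellman single-concentration screen in 50 mM Tris-HCl pH 8.0 with DTNB (6.8 mM stock) and 1% DMSO. Enzyme solution 0.4 U/mL AChE or 0.8 U/mL BChE. Compound and enzyme preincubated 10 min at 25 °C, then ATI (10 mM stock) or BTI (30 mM stock) added. A412 followed for 10 min, blank-subtracted, % inhibition versus no-compound control. Triplicate.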
Sequence of Cholinesterase (Equus caballus) (P81908 whole entry): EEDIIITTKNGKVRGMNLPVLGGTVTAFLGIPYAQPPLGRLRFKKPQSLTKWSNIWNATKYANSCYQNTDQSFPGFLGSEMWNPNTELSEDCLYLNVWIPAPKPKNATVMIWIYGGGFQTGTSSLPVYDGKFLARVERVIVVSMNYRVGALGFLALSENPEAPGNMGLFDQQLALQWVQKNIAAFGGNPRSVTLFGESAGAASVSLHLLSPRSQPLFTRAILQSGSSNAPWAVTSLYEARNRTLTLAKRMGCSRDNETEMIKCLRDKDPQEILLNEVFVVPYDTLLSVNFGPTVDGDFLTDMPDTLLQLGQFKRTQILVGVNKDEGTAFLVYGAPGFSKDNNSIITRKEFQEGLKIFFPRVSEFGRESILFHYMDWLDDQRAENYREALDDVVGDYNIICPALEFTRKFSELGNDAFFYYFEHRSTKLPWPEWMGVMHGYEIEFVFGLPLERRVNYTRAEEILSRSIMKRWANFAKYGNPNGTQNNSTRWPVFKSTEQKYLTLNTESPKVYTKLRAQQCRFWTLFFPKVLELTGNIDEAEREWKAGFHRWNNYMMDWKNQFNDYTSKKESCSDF
For orientation: In Ellman's method for cholinesterases, released thiocholine reacts with DTNB.

A short description of data set [7]: Antioxidant activity assessed as trolox equivalent of AAPH radical scavenging activity at 10 uM measured every min for 90 mins by ORAC-FL assay. Format: functional. An outline of the steps: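 ORAC-FL in 75 mM phosphate buffer pH 7.4. Sample and fluorescein (150 nM final) preincubated 15 min at 37 °C, then AAPH (12 mM final) added. Fluorescence (ex 485/em 535 nm) read each minute for 90 min. Net AUC after blank subtraction, converted to Trolox equivalents from a Trolox curve (0.5–8, final; Trolox = 1). Duplicate wells, three independent assays.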

Data set [8] deals with Acetylcholinesterase (Electrophorus electricus) (UniProt O42275). Briefly: Inhibition of electric eel AChE at 100 uM using acetylthiocholine iodide as substrate preincubated for 10 mins followed by substrate addition and measured for 10 mins by Ellman's method relative to control. Conditions: time 20.0 min. The method in brief:
as §3

Data set [9] is described as follows: Induction of apoptosis in mouse 3T3 cells assessed as necrotic cells at 10 uM measured after 24 hrs by Annexin V-FITC/propidium iodide staining based flow cytometry (reference value: 0%). The class given is cell-based. The note with it: 3t3, 24 h. The method in brief: (§4)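 3T3 fibroblasts exposed to compound for 24 h, with untreated cells as negative control. Cells trypsinized, PBS-washed, stained with Annexin V-FITC and PI by kit protocol, then analysed by flow cytometry. Populations: live (Annexin−/PI−), early apoptotic (Annexin+/PI−), late apoptotic (Annexin+/PI+) and dead (Annexin−/PI+). Percentages given as mean ± SD.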
In general terms: A flow cytometer gives signals particle by particle.

A short description of data set [10]: Induction of apoptosis in mouse 3T3 cells assessed as early apoptotic cells at 10 uM measured after 24 hrs by Annexin V-FITC/propidium iodide staining based flow cytometry (Rvb <= 0.97%). Format: cell-based. The note with it: 3t3, 24 h. The method in brief:
as §4

Data set [11] addresses Amyloid-beta precursor protein (Homo sapiens) (UniProt P05067). Briefly: Inhibition of amyloid beta (1 to 42) (unknown origin) self-induced aggregation at 50 uM by Thioflavin T based fluorometric assay relative to control. The method in brief: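 Thioflavin T fluorometric assay of Aβ1-42 self-aggregation, with inhibitor and Aβ42 both at 50 (equimolar). Samples dissolved in DMSO. Result given as % inhibition, mean of two independent experiments each run in triplicate.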

The target of data set [12] is Acetylcholinesterase (Electrophorus electricus, UniProt O42275). Nature of the data set: Inhibition of electric eel AChE using acetylthiocholine iodide as substrate preincubated for 10 mins followed by substrate addition and measured for 10 mins by Ellman's method.
Sequence of Acetylcholinesterase (Electrophorus electricus, UniProt O42275) (O42275 whole entry): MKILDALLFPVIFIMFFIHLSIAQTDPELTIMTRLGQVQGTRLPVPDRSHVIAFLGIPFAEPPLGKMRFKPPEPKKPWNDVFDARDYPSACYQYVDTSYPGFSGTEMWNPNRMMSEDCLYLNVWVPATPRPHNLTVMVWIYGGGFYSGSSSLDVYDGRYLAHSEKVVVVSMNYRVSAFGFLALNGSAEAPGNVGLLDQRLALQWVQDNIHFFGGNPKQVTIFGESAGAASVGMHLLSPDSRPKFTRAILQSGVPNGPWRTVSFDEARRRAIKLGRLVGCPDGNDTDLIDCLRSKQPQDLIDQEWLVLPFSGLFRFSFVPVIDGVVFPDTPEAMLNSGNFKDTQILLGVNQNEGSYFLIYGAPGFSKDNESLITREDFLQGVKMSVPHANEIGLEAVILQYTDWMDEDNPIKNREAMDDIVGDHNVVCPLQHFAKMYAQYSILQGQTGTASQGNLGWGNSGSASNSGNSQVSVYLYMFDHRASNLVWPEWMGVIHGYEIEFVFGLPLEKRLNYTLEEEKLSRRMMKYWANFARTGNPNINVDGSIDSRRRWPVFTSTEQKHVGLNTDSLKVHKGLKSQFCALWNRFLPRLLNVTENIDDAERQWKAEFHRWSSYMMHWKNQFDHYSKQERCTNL
The nature of data set [13]: Cytotoxicity against mouse 3T3 cells assessed as cell viability at 0.1 uM measured after 24 hrs by MTT assay relative to control. The note with it: read-out: Activity. The class given is cell-based. An outline of the steps: (§5)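 3T3 fibroblasts (ATCC CCL92) grown as adherent monolayers in DMEM with 10% inactivated FBS, 2 mM L-glutamine and penicillin/streptomycin at 37 °C, 5% CO2. Cells exposed to compounds for 24 h. MTT added for 4 h, formazan dissolved in SDS for 24 h, OD read at 570 nm. Viability given as % of untreated OD; at least triplicate, mean ± SD.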

Data set [14] can be described thus: Induction of apoptosis in mouse 3T3 cells assessed as viable cells at 10 uM measured after 24 hrs by Annexin V-FITC/propidium iodide staining based flow cytometry (reference value: 98.83 to 99%). The class given is cell-based. The note with it: read-out: Activity. The method in brief: as §4
Data set [15] is described as follows: Cytotoxicity against mouse 3T3 cells assessed as cell viability at 10 uM measured after 24 hrs by MTT assay relative to control. The note with it: read-out: Activity. The class given is cell-based. The method in brief: as §5
Data set [16] can be described thus: Cytotoxicity against mouse 3T3 cells assessed as cell viability at 1 uM measured after 24 hrs by MTT assay relative to control. The class given is cell-based. Conditions: read-out: Activity. The method in brief:
as §5

Data set [17] in a line: Induction of apoptosis in mouse 3T3 cells assessed as late apoptotic cells at 10 uM measured after 24 hrs by Annexin V-FITC/propidium iodide staining based flow cytometry (reference value: 0.1 to 0.13%). The class given is cell-based. The note with it: 3t3, 24 h. An outline of the steps: as §4
Data set [18] addresses Acetylcholinesterase (Homo sapiens, UniProt P22303). Nature of the data set: Inhibition of recombinant human AChE expressed in HEK293 cells using acetylthiocholine iodide as substrate preincubated for 10 mins followed by substrate addition and measured for 10 mins by Ellman's method.
For data set [19], the target named is Cholinesterase (Homo sapiens, UniProt P06276). Briefly: Inhibition of recombinant human BChE using butyrylthiocholine iodide as substrate preincubated for 10 mins followed by substrate addition and measured for 10 mins by Ellman's method. An outline of the steps:
as §2

The species entered for data set [20] is Homo sapiens. Nature of the data set: Reversible inhibition of recombinant human BChE assessed as residual activity at IC50 using butyrylthiocholine iodide as substrate preincubated for 30 mins followed by 100-fold dilution in presence of substrate and measured after 15 mins by Ellman's method relative to control. The note with it: time 45.0 min.
Data set [21] is filed under the species Homo sapiens. Nature of the data set: Reversible inhibition of recombinant human BChE assessed as residual activity at 0.1 times IC50 using butyrylthiocholine iodide as substrate preincubated for 30 mins followed by 100-fold dilution in presence of substrate and measured after 15 mins by Ellman's method relative to control. The note with it: time 45.0 min.

Sequence of Cholinesterase (Equus caballus, UniProt P81908) (P81908 whole entry): as the sequence (P81908 whole entry) above
Sequence of Amyloid-beta precursor protein (Homo sapiens) (P05067 whole entry): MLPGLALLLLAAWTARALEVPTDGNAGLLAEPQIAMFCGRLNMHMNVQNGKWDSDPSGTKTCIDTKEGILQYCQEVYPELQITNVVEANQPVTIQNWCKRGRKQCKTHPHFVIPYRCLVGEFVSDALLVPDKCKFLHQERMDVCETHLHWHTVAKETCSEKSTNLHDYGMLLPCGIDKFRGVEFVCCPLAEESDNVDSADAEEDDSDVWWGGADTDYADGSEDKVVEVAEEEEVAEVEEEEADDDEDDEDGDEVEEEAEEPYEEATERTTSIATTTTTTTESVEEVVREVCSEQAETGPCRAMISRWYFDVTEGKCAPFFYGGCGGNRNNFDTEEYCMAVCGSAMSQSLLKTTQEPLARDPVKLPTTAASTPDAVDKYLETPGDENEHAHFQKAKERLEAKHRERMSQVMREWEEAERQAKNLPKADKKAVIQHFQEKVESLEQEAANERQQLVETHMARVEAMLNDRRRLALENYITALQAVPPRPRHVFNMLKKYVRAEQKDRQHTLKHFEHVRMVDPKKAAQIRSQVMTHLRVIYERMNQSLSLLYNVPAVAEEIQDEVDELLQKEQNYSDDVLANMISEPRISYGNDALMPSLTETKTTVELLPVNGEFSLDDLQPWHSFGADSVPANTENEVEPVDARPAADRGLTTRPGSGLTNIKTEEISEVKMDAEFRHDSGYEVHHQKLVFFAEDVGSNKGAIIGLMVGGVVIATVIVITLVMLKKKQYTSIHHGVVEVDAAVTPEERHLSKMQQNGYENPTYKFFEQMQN
Sequence of Acetylcholinesterase (Electrophorus electricus) (O42275 24-633 limits assumed): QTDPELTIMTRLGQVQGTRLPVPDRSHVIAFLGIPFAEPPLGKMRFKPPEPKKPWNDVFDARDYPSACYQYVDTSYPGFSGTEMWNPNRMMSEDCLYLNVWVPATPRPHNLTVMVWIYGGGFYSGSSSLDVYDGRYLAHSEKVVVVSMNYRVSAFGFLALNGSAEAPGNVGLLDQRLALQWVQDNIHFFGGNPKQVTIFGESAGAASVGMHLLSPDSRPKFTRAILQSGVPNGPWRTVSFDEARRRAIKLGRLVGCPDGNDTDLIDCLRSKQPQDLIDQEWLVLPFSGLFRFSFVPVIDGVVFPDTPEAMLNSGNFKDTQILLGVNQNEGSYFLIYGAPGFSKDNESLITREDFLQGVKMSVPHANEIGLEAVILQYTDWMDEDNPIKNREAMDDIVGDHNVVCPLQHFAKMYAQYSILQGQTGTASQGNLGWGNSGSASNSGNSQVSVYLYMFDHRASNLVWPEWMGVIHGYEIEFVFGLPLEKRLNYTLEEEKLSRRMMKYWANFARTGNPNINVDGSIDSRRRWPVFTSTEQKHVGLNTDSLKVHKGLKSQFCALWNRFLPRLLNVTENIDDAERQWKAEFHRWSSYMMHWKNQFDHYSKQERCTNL
Sequence of Cholinesterase (Homo sapiens, UniProt P06276) (P06276 whole entry): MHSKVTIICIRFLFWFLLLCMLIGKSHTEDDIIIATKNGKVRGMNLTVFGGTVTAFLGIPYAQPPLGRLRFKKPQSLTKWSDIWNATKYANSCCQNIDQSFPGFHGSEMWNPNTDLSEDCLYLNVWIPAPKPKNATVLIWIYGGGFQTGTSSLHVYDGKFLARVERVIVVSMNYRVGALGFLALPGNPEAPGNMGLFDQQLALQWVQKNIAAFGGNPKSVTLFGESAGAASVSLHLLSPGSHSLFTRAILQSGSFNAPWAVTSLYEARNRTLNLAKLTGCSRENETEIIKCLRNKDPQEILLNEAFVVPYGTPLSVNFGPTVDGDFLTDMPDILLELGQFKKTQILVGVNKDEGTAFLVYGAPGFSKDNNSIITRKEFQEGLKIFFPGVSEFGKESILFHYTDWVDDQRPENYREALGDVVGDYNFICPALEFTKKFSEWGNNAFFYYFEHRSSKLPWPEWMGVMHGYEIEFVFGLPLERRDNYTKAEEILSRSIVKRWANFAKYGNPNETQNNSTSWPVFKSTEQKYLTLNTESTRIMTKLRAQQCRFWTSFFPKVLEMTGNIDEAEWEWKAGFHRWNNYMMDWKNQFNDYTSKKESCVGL
Sequence of Acetylcholinesterase (Homo sapiens, UniProt P22303) (P22303 whole entry): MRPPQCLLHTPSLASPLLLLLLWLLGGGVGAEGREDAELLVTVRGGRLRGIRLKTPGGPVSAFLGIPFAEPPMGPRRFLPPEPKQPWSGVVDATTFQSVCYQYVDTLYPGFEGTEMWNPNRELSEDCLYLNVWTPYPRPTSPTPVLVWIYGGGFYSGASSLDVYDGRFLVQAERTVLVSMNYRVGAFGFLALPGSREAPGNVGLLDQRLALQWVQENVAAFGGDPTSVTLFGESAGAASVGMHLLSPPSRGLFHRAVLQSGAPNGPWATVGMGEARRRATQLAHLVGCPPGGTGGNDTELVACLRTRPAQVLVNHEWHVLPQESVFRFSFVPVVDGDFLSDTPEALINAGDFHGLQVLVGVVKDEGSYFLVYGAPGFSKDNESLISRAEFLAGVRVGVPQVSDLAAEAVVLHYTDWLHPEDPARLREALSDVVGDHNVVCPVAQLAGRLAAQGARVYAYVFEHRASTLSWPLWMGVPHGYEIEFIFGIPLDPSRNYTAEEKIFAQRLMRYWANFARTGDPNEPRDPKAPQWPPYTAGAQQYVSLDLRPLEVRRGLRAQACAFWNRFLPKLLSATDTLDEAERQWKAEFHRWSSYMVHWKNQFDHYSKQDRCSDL

As a reminder, the IC50 is the concentration that gives 50% inhibition. By inhibition is commonly meant the relative decrease from the control value, in per cent. A lower inhibition goes with a response near the control. Consider `Cn1c(=O)sc2cc(NC(=O)CCCN3CCC(c4ccccc4)CC3)ccc21`, for which the outcome with THP-1 [1], in the data set on THP-1 [2], with THP-1 [4] and with THP-1 [5] was Active. The compound also displayed an IC50 at Cholinesterase [3] of 9.65 µM. Further, the inhibition is 90% in [6] and 32% in data set [8]. The Activity in data set [7] is 2.93 equiv.
As for `Cn1c(=O)sc2cc(C(=O)CCN3CCN(Cc4ccccc4)CC3)ccc21`, the Activity in data set [9] came to 0.4%; in [10] it was 1.03%; in data set [7], 3.7 equiv; in data set [17], 0.1%. Besides, the inhibition in [11] was 57.5%; in data set [6] it was less than 10%; in data set [8], 99%. Moreover, the IC50 against Acetylcholinesterase [12] was 0.34 µM; at Acetylcholinesterase [18], 0.46 µM. Besides, the outcome in the data set on THP-1 [1], in the data set on THP-1 [2], in the data set on THP-1 [4] and in the data set with THP-1 [5] was Active. The viability at 24 h, 0.1 µM in data set [13] amounted to 102%. Moreover, the viability at 24 h, 10 µM in [14] is 98.3%; in data set [15], 92.6%. The viability at 24 h, 1 µM in [16] turned out to be 99.3%.
In [11], `O=S1(=O)OC(c2ccc(O)cc2)(c2ccc(O)cc2)c2ccccc21` returned an inhibition of 32.2%.
As for `Cn1c(=O)sc2cc(NC(=O)CCN3CCN(Cc4ccc(F)cc4)CC3)ccc21`, the IC50 against Acetylcholinesterase [12] came to 7.09 µM; against Cholinesterase [3], 37.6 µM. In addition, the inhibition in [6] worked out at 52%; in [8] it was 74%. The Activity in [7] amounted to 4.1 equiv.
With `Cn1c(=O)sc2cc(NC(=O)CCN3CCC(c4ccccc4)CC3)ccc21`, the half-inhibitory concentration (IC50) came out at 60.3 µM against Acetylcholinesterase [12] and 11.1 µM against Cholinesterase [3]. Further, the values for the inhibition in data set [6] and in data set [8] were 81% and 60%, respectively. The Activity in data set [7] was 4.31 equiv.
The like results for `CN(CCC(=O)Nc1ccc2c(c1)sc(=O)n2C)Cc1ccccc1` were, in that order, 49.5 µM, 42 µM, 70%, 63% and 3.9 equiv.
As to `Cn1c(=O)sc2cc(NC(=O)CCCCN3CCC(c4ccccc4)CC3)ccc21`, the Activity result is “<= 0.23%” in [9]; 1.73% in data set [10]; 2.61 equiv in data set [7]; 0.33% in data set [17]; 81.5% in the data set filed under Homo sapiens [20]; 98.4% in the data set listed under Homo sapiens [21]. The inhibition in [11] came out at 55.6%; in data set [6], 96%; in [8] it was 30%. Also, the result in the data set on THP-1 [1], in the data set with THP-1 [2], in the data set with THP-1 [4] and in the data set on THP-1 [5] was Active. In data set [13], the viability at 24 h, 0.1 µM was determined as 98.9%. The values for the IC50 at Cholinesterase [3] and on Cholinesterase [19] were 2.98 µM and 2.56 µM, respectively. For the same compound, the viability at 24 h, 10 µM came out at 93.8% in [14] and 93.6% in [15]. Also, the viability at 24 h, 1 µM in data set [16] stood at 97.1%.
For the compound `COc1cc2c(cc1OC)C(=O)C(CC1CCN(Cc3ccccc3)CC1)C2` (stereo unspecified), the result with THP-1 [1], in the data set with THP-1 [2], in the data set on THP-1 [4] and with THP-1 [5] was Active. Moreover, the Activity in the data set listed under Homo sapiens [20] amounted to 90.2%; in the data set listed under Homo sapiens [21], 95.4%.
